Laboratory results taken from ChEMBL document CHEMBL1128295 (J Med Chem, 1995).
Several values for one entry are separate records, joined by “and”; a condition that tells them apart may be missing. Identical values can stand only once. Activity calls are given as the source filed them. No cut-off for these calls is given here.

Tests used:
[1] = target: Histamine H1 receptor (Cavia porcellus) (UniProt P31389); assay: Contractile effect on isolated guinea pig ileal segments is a measure of H1 (histamine) receptor agonistic activity relative to histamine.; assay type: functional
Chain of Histamine H1 receptor (Cavia porcellus) (P31389 whole entry): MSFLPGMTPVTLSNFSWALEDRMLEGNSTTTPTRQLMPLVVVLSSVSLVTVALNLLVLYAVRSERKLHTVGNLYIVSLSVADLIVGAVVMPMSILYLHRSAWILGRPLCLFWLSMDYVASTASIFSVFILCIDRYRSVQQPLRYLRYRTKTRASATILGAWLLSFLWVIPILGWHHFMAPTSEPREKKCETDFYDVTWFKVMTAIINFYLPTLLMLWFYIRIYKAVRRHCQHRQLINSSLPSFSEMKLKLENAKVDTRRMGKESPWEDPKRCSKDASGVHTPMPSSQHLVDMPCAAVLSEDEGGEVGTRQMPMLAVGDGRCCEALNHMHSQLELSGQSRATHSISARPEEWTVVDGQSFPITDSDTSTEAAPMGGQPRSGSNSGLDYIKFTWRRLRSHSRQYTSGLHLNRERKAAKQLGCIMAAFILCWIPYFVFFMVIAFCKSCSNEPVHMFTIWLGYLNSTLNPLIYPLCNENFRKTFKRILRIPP

[2] = target: Histamine H1 receptor (Cavia porcellus) (UniProt P31389); assay: Contractile effects on guinea pig aorta as histamine H1 receptor agonism; assay type: functional, tissue-based
Summary of the method: (§1)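 Endothelium-denuded 4–6 mm guinea pig thoracic aortic rings, isometric (preload 10 mN), modified Krebs-Henseleit, 37 °C, 95% O2/5% CO2. […] Cumulative curves with 30 μM corticosterone, 100 μM cimetidine, 0.1 μM (R,S)-propranolol and phentolamine present.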

[3] = target: Histamine H1 receptor (Cavia porcellus) (UniProt P31389); assay: Contractile effect on isolated guinea pig ileal segments by H1 (histamine) receptor agonism.; assay type: functional
[4] = target: Histamine H1 receptor (Cavia porcellus) (UniProt P31389); assay: H1-Histamine receptor agonism on Guinea pig aorta was evaluated as Intrinsic activity given as 1.0 with respect to histamine (paired 't'test;p>0.05)(SEM 0.01-0.12); assay type: functional, tissue-based
[5] = target: Histamine H1 receptor (Cavia porcellus) (UniProt P31389); assay: Contractile effect on isolated guinea pig aorta is a measure of H1 (histamine) receptor agonistic activity relative to histamine; assay type: functional, tissue-based; summary of the method: as §1
[6] = target: Histamine H1 receptor (Cavia porcellus) (UniProt P31389); assay: H1-Histamine receptor agonism on guinea pig ileum as intrinsic activity given as 1.0 with respect to histamine (paired 't'test; p>0.05).; assay type: functional, tissue-based
[7] = target: Histamine H1 receptor (Cavia porcellus) (UniProt P31389); assay: The H1 receptor-mediated nature of the ileum contractionhas been verified by competition experiments with the H1 receptor antagonist mepyramine; assay type: functional, tissue-based
[8] = target: Histamine H2 receptor (Cavia porcellus) (UniProt P47747); assay: Histamine H2 receptor agonism activity was determined on the isolated Guinea pig Atrium was determined as pD'2; assay type: functional
Chain of Histamine H2 receptor (Cavia porcellus) (P47747 whole entry): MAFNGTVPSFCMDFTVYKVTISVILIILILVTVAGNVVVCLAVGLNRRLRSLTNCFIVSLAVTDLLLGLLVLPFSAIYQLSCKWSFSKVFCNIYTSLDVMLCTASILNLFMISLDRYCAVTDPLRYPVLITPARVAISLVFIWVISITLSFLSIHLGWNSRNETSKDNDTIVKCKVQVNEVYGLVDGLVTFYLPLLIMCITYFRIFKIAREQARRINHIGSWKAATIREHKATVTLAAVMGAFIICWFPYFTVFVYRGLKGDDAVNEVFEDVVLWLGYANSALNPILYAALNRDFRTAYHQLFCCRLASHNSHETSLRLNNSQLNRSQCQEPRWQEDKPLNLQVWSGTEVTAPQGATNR
Summary of the method: (§2)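 Spontaneously beating guinea pig right atrium, isometric, resting force 5 mN, (R,S)-metoprolol 300 nM present throughout.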

[9] = target: Histamine H1 receptor (Cavia porcellus) (UniProt P31389); assay: H1-Histamine receptor agonism on Guinea pig aorta was evaluated as Intrinsic activity given as 1.0 with respect to histamine (paired 't'test;p>0.05) (SEM 0.01-0.12); assay type: functional, tissue-based; summary of the method: as §1
[10] = target: Histamine H2 receptor (Cavia porcellus) (UniProt P47747); assay: Histamine H2 receptor agonism activity was determined on the isolated Guinea pig Atrium was determined as Intrinsic activity with respect to Histamine; assay type: functional; summary of the method: as §2
[11] = target: Histamine H1 receptor (Cavia porcellus) (UniProt P31389); assay: Contractile effects of compound on the guinea pig aorta as a measure of histamine H1 receptor agonism; f - effect could be antagonized with 1 pM mepyramine added to the bath solution when a plateau was reached.; assay type: functional, tissue-based; conditions: filed as agonist, in the assay text read “1 µM mepyramine” for “1 pM mepyramine”; summary of the method: as §1
[12] = target: Histamine H1 receptor (Cavia porcellus) (UniProt P31389); assay: H1-Histamine receptor agonism on Guinea pig aorta was evaluated as Intrinsic activity given as 1.0 with respect to histamine (paired 't'test;p>0.05); assay type: functional, tissue-based; summary of the method: as §1
[13] = target: Histamine H1 receptor (Cavia porcellus) (UniProt P31389); assay: The H1 receptor-mediated nature of the ileum contractionhas been verified by competition experiments with the H1 receptor antagonist mepyramine;O=effect could be antagonized with 1 uM Mepyramine added to the bath solution when a plateau was rea; assay type: functional, tissue-based
[14] = target: Histamine H1 receptor (Cavia porcellus) (UniProt P31389); assay: The H1 receptor-mediated nature of the ileum contractionhas been verified by competition experiments with the H1 receptor antagonist mepyramine; O=effect could be antagonized with 1 uM Mepyramine added to the bath solution when a plateau was re; assay type: functional, tissue-based
[15] = target: Histamine H1 receptor (Cavia porcellus) (UniProt P31389); assay: H1-Histamine receptor agonism on Guinea pig aorta was evaluated as Intrinsic activity given as 1.0 with respect to histamine (paired 't'test;p>0.05) (SEM0.03-0.18); assay type: functional, tissue-based; summary of the method: as §1
[16] = target: Histamine H1 receptor (Mus musculus) (UniProt P70174); assay: In vivo binding of H1 receptor Agonists measured by binding of [3H]mepyramine to Mouse cerebral cortex at the dosage of ( 3 mg/kg(no. of mice treated=5 ); conditions: at 3 mg/kg
Chain of Histamine H1 receptor (Mus musculus) (P70174 whole entry, looked up): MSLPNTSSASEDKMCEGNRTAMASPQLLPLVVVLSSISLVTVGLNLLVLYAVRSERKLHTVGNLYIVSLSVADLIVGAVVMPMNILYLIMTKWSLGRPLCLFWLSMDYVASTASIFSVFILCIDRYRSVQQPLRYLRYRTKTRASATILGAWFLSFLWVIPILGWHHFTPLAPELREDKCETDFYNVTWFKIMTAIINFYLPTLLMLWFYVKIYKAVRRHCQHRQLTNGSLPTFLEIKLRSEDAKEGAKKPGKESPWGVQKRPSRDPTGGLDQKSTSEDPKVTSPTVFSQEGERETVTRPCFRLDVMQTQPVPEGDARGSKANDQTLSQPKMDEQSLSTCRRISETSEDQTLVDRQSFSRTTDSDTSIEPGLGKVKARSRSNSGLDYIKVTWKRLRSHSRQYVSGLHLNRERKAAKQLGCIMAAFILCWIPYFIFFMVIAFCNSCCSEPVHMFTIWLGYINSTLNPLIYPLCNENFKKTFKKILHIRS

[17] = target: Histamine H1 receptor (Mus musculus) (UniProt P70174); assay: In vivo binding of H1 receptor Agonists measured by binding of [3H]-Mepyramine to Mouse cerebral cortex at the dosage of ( 300 mg/kg(no. of mice treated= 3 ); conditions: at 300 mg/kg
[18] = target: Histamine H1 receptor (Mus musculus) (UniProt P70174); assay: In vivo binding of H1 receptor Agonists measured by binding of [3H]mepyramine to Mouse cerebral cortex at the dosage of ( 30 mg/kg(no. of mice treated= 5 ); conditions: at 30 mg/kg
[19] = target: Histamine H1 receptor (Mus musculus) (UniProt P70174); assay: In vivo binding of H1 receptor Agonists measured by binding of [3H]mepyramine to Mouse cerebral cortex at the dosage of ( 10 mg/kg(no. of mice treated=5 ); conditions: at 10 mg/kg
[20] = target: Histamine H1 receptor (Mus musculus) (UniProt P70174); assay: In vivo binding of H1 receptor Agonists measured by binding of [3H]mepyramine to Mouse cerebral cortex at the dosage of ( 100 mg/kg(no. of mice treated= 3 ); conditions: at 100 mg/kg

SMILES | Relative activity [1] | pD2 [3] | Relative activity [5] | Intrinsic activity [6] | pKb [7] | Intrinsic activity [10] | further results
NCCc1c[nH]c(-c2cccc(Cl)c2)n1 | 81% | – | – | – | – | – | –
NCCc1c[nH]c(-c2csc(Br)c2)n1 | 26% | 6.11 | 11% | 1 | 9.04 | – | pKb [2]: 8.63; Intrinsic activity [4]: 0.6
NCCc1c[nH]c(-c2cccc(OC(F)(F)F)c2)n1 | 54% | 6.43 | – | 1 | 8.92 | – | –
NCCc1c[nH]c(-c2ccco2)n1 | 47% | 6.37 | 23% | 1 | 9.16 | 0.36 | pKb [2]: 9.28; pD'2 [8]: < 3; Intrinsic activity [9]: 0.47
NCCc1c[nH]c(Cc2cccc(Cl)c2)n1 | 2% | 4.88 | 0.4% | 0.76 | 8.81 | – | pKb [11]: Agonist; Intrinsic activity [12]: 0.51
NCCc1c[nH]c(Cc2cccs2)n1 | 3% | 5.09 | 0.8% | 1 | 8.92 | – | pKb [11]: Agonist; Intrinsic activity [4]: 0.45
NCCc1c[nH]c(-c2cncc(Br)c2)n1 | 70% | 6.54 | – | 1 | 9.03 | – | –
NCCc1c[nH]c(-c2ccccc2C(F)(F)F)n1 | < 1% | 4.47 | – | 0.26 | – | – | pKb [13]: Active
NCCc1c[nH]c(-c2ccc(C(F)(F)F)cc2)n1 | < 1% | 4.6 | – | 0.24 | – | – | pKb [13]: Active
NCCc1c[nH]c(Cc2ccc(C(F)(F)F)cc2)n1 | – | – | – | 0 | – | – | PkB [7]: 4.53
NCCc1c[nH]c(-c2ccc[nH]2)n1 | 14% | 5.86 | 12% | 0.93 | 9.03 | – | pKb [2]: 9.27; Intrinsic activity [4]: 0.74
NCCc1c[nH]c(-c2ccc3ccccc3c2)n1 | 1% | 4.85 | – | 0.24 | – | – | pKb [14]: Active
Cc1cccc(-c2nc(CCN)c[nH]2)c1 | 15% | 5.87 | – | 1 | 9.04 | – | –
NCCc1c[nH]c(-c2cccc(F)c2)n1 | 87% | – | – | – | – | – | –
NCCc1c[nH]c(Cc2ccccc2Cl)n1 | 3% | 5.11 | 0.2% | 0.54 | 8.91 | – | pKb [11]: Agonist; Intrinsic activity [12]: 0.38
NCCc1c[nH]c(-c2cc3ccccc3c3ccccc23)n1 | – | – | – | 0 | 4.73 | – | –
CNCCc1ccccn1 | 8% | – | – | – | – | – | –
NCCc1c[nH]c(C(F)(F)F)n1 | 7% | 5.57 | – | 1 | 9.19 | 0.55 | –
NCCc1c[nH]c(-c2cccc(Br)c2)n1 | – | – | – | 1 | – | 0 | Intrinsic activity [12]: 0.64
NCCc1c[nH]c(Cc2ccccc2C(F)(F)F)n1 | – | – | – | 0 | 3.55 | – | –
COc1cccc(-c2nc(CCN)c[nH]2)c1 | 40% | – | – | – | – | – | –
Cc1ncc(CCN)[nH]1 | 15% | – | – | – | – | – | –
NCCc1c[nH]c(-c2ccccc2)n1 | 10% and 31% | 6.2 | 19% | 1 | 8.87 | 0.2 | pKb [2]: 9.1; pD'2 [8]: < 3; Intrinsic activity [12]: 0.86
NCCc1c[nH]c(Cc2cccc(C(F)(F)F)c2)n1 | < 1% | 4.57 | – | 0.28 | – | – | pKb [14]: Active
NCCc1c[nH]c(-c2cccs2)n1 | 46% | 6.36 | 12% | 1 | 8.93 | 0.25 | pKb [2]: 8.83; Intrinsic activity [15]: 0.5; pD'2 [8]: < 3
NCCc1c[nH]c(Cc2ccsc2)n1 | 4% | 5.26 | 0.9% | 1 | 8.97 | – | pKb [11]: Agonist; Intrinsic activity [12]: 0.4
NCCc1c[nH]c(-c2cccc(C(F)(F)F)c2)n1 | 128% | 6.81 | 94% | 1 | 9.14 | 0 | pKb [2]: 9.04; Control [16]: 101%; Control [17]: 129%; Control [18]: 98%; pD'2 [8]: 3.48; Intrinsic activity [12]: 0.8; Control [19]: 122%; Control [20]: 112%
NCCc1c[nH]c(-c2cccc(I)c2)n1 | 96% | 6.68 | 47% | 1 | 9.28 | 0 | pKb [2]: 9.13; pD'2 [8]: 3.76; Intrinsic activity [12]: 0.49
NCCc1c[nH]cn1 | – | 6.7 | – | – | 9.09 | 1 | Intrinsic activity [12]: 1.06
NCCc1c[nH]c(-c2ccsc2)n1 | 66% | 6.52 | 19% | 1 | 9.13 | 0.13 | pKb [2]: 9.01; pD'2 [8]: < 3; Intrinsic activity [4]: 0.43
